ABCB1 block: human ABCB1 inhibition, ABCG2 as counter-screen; CCRF-Adr cells, JC-1 efflux, flow cytometry; inhibition, % at 6.6 µM; 0.067% of 190,000 active; in the data active = inhibition above about 40%;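 also: 0% = vehicle and 100% = reference inhibitor; higher value means more JC-1 retained so stronger ABCB1 efflux block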
FLuc act counter: firefly luciferase counter-screen for stimulation assays; P08659; ATPlite luciferase biochemical, luminescence, 10 min; 0 = ATP-free wells, 1 = DMSO control; activation factor at 10 µM; 200,000 tested, under 10 active; AID 1027;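 active = luciferase activation factor, scaled between plate controls, of at least 2 with compound at 10 µM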
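assay system = Luciferase/luciferin detection reagent, cell-free biochemical luciferase assay | also added = ATP substrate | times = 10 min post-reagent at room temperature | measured by = luminescence from luciferase reaction | measure = luciferase activation, seen as luminescence increase over controls | benchmarks = low control with PBS replacing ATP, high control enzyme plus ATP without compound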
Diaph act CS: activates diaphorase or chemically reduces, flagging diaphorase assay artifacts; Diaphorase/resazurin coupled assay, resorufin fluorescence, 16 min; hits give high values; 1 = vehicle wells, 0 = NADH-free wells; activation factor at 20 µM; 0.005% of 190,000 active; AID 1229;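 active = diaphorase activity raised at least twofold by the compound at 20 µM; inactive = activation factor below 2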
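Measured by – red resorufin fluorescence at 544/590 nm excitation/emission · Test system – Clostridium kluyveri diaphorase, purified enzyme · Incubation – reaction time 16 min, room temperature · Buffer or medium – 50 mM HEPES pH 7.4 with 4.542 mM MgCl2, 0.005% Tween 20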
ABCG2 inh: human ABCG2 inhibition, ABCB1 as counter-screen. inhibition, % at 6.6 µM. 0.1% of 190,000 active. IgMXP3 cells, JC-1 efflux, flow cytometry. AID 1325. Q9UNQ0;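 active = inhibition above 80%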;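 also: 0% = DMSO and 100% = nicardipine control wells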
Target sequence (Q9UNQ0 whole entry, looked up): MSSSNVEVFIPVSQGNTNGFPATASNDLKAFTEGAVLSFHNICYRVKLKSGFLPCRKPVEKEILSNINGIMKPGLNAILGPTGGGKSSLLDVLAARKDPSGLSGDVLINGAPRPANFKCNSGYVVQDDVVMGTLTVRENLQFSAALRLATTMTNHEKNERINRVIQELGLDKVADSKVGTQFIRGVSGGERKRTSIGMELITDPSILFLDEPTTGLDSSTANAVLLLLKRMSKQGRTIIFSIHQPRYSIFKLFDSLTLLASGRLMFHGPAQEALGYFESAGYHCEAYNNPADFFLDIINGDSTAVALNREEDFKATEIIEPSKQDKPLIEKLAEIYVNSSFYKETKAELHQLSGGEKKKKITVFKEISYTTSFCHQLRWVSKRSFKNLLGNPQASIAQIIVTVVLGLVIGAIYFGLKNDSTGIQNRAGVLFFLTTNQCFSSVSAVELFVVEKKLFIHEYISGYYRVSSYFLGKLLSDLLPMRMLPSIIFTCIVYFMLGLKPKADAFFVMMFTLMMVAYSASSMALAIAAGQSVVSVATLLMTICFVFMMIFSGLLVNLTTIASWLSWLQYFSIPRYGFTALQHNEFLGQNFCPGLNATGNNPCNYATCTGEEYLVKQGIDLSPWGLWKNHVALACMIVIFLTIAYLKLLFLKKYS
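Test system: ABCG2 IgMXP3 and barcoded ABCB1 CCRF-Adr cell mix; Schedule: cells with compound and JC-1, 10 min at 25 °C, rotating, no wash; Technique: flow cytometry of retained JC-1 fluorescence; Measure: % inhibition of efflux relative to nicardipine and DMSO; Controls: nicardipine high and DMSO low controls.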
ABCB6 inh MLPCN: inhibitors of human ABC transporter ABCB6 | 0.19% of 360,000 active | fluorescence ratio to DMSO, % at 10 µM | Q9NP58 | AID 602162 | K562-ABCB6 porphyrin accumulation, flow cytometry, 1 h; hits give low values;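 active = fluorescence ratio to DMSO below 75%, the collection mean minus 3 SD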;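 also: signal is porphyrin accumulated inside mitochondria; 100% equals median channel fluorescence of DMSO control wells; lower ratio means ABCB6 inhibition with less porphyrin fluorescence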
FLuc inhib CS: counter-screen for luciferase assay inhibitors: firefly luciferase inhibition; P08659; ATPLite firefly luciferase biochemical luminescence, 10 min; inhibition, % at 10 µM; 1.5% of 200,000 active;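 active = inhibition above about 50% when tested at 10 µM, limit read from the data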
* hit, by the source's call; / = no result given. This is one part of a sample in which hits are shown more often than they occur.

SMILES	ABCB1 block	FLuc act counter	Diaph act CS	ABCG2 inh	ABCB6 inh MLPCN	FLuc inhib CS
O=C(/C=C/c1ccco1)Nc1cccc(NC(=O)/C=C/c2ccco2)n1	-0.6	0.5	0.7	-9.8	100.0	52.5*
Cc1ccc(-n2[nH]c(=O)c3cccnc32)cc1	0.5	1	0.9	42.7	99.0	-3.8
COc1ccc2cc(-c3cc(C(=O)OCC(=O)Nc4c(C)n(C)n(-c5ccccc5)c4=O)c4ccccc4n3)ccc2c1	-2.5	0.1	0.8	-9.5	90.0	94.3*
Cc1cc(CN(C)C(=O)C2CCC(=O)N(CCc3cccc(F)c3)C2)on1 (centres undefined)	/	/	/	/	99.0	/
Cc1ccc(C(=O)Nc2ncc3c(Cl)cccc3n2)cc1	0.7	0.1	1	3.6	95.0	93.5*
COC(=O)c1nc2ccc(N3CCOCC3)cc2c(C)c1C(=O)OC	0.7	0.1	0.7	4.2	92.0	87.1*
COc1ccc(-c2nsc3c(N4CCN(S(=O)(=O)c5ccccc5)CC4)ncnc23)cc1	/	1	0.9	/	/	-4.2
CCOC(=O)c1ccc2ncc(-c3ccccc3)nc2c1	0.7	0.3	0.9	6.8	97.0	74.3*
Cc1cc(C)cc(C(O)c2ncc(-c3ccc(C(F)(F)F)cc3)[nH]2)c1 (centres undefined)	/	/	/	/	92.0	/
COc1ccc2nc(NC(=O)c3ccoc3C)sc2c1	0.5	0.5	0.9	13.6	104.0	51.2*
CCN(CC)S(=O)(=O)c1cc(C(=O)Nc2ccccc2C(=O)O)ccc1OC	1.2	0.4	0.7	7.2	99.0	59.3*
Cc1cc(NC(=O)c2cc(-c3ccccc3)on2)no1	0.2	1	1.1	0.9	98.0	-3.5
CCOc1ccc(NC(=O)c2ccccc2NC(=O)c2cccnc2)cc1	/	/	/	/	95.0	/
O=C(c1ccc(-c2ccc(Cl)cc2Cl)o1)N1CCOCC1	-0.1	0.5	0.9	0.6	99.0	51.3*
COc1ccc(-c2cnnc(N/N=C/c3ccc(O)c(O)c3)n2)cc1	-0.6	0.1	0.5	-1.9	96.0	85.3*
Oc1ccc(/C=C/c2cc(O)cc(O)c2)cc1	-0.4	0.2	0.9	0.0	102.0	80.4*
CCc1cc2c(=O)c(-c3ccc4c(c3)OCCO4)coc2cc1OS(C)(=O)=O	5.3	0.5	0.8	15.4	101.0	51.5*
CN(c1ccccc1)S(=O)(=O)c1ccc(Cl)c(C(=O)Nc2ccccc2N2CCOCC2)c1	/	/	/	/	97.0	/
Cc1ccccc1C(=O)O/N=C(\N)c1ccncc1	0.5	0.3	1	5.8	99.0	68.9*
COc1ccc(OCC(=O)Nc2nccs2)cc1	0.6	0.2	1	1.4	105.0	75.3*
Cc1ccsc1C=C1C(=O)c2ccccc2C1=O	0.3	0.3	0.8	0.6	95.0	72.8*
CC(C)n1c(/C=C/c2ccccc2)nc2ccccc21	0.2	0.3	0.9	0.8	98.0	70.5*
COc1cccc(-c2cc(C(=O)Nc3cccc(O)c3)no2)c1	0.0	0.2	0.8	1.2	99.0	83.3*
COc1ncnc2c1ncn2CCCNCc1ccc(C)o1	/	/	/	/	99.0	/
COc1ccc(Br)c(C(=O)N(C)CC(=O)Nc2ccc(N3CCOCC3)cc2)c1	/	/	/	/	101.0	/
SMILES	ABCB1 block	FLuc act counter	Diaph act CS	ABCG2 inh	ABCB6 inh MLPCN	FLuc inhib CS
O=C(NC1=NCCS1)C1COc2ccccc2O1 (centres undefined)	0.5	0.2	0.9	8.7	94.0	76.5*
COc1ccc(N2CCN(C(=O)c3ccc4ccccc4n3)CC2)cc1	0.0	1	0.9	1.8	97.0	-3.3
Cc1cccc(C)c1NC(=O)CN(C)C(=O)C1=COCCO1	/	/	/	/	100.0	/
Cc1cccc(C(=O)NN(C)c2nc(-c3ccccc3)nnc2C(F)(F)F)c1	0.5	1.1	0.9	3.1	69.0*	-8.5
CCOC(=O)c1cnc2c(-c3ccccc3)cnn2c1C	-1.6	0.2	0.9	9.5	103.0	75.4*
CN(C)c1ccc(/C=c2\sc3n(c2=O)CCCN=3)cc1	0.2	0.2	0.9	0.7	105.0	83.5*
O=S(=O)(NCCC1=CCCCC1)c1ccc(Br)cc1	/	/	/	/	98.0	/
O=S(=O)(/C=C/c1ccccc1)N1CCN(c2cccc(Cl)c2)CC1	0.5	1	0.9	1.6	69.0*	-3.5
O=C(Nc1ccc(N2CCOCC2)cc1)c1cn2ccccc2n1	0.3	0.1	1.1	0.9	104.0	93.4*
CCOc1ccc2nc(/N=C/c3c(C)[nH]n(-c4ccc(C)cc4)c3=O)sc2c1	-1.0	0.3	0.9	-4.2	97.0	65.4*
Cc1cc(C(=O)COC(=O)c2n[nH]c3ccccc23)c(C)n1CC1CCCO1 (centres undefined)	0.8	0.1	0.8	5.6	95.0	91.8*
COC(=O)C1CN(C(=O)COc2ccc(Cl)c(C)c2)c2ccccc2O1 (centres undefined)	/	/	/	/	98.0	/
COc1cc(/C=N/NC(=O)Cc2csc(N3CCOCC3)n2)cc(OC)c1O	0.1	0.4	1	1.0	97.0	59.6*
CCOc1ccc(NC(=O)Nc2ccc(NC(C)=O)cc2)cc1	0.0	1.1	1	-0.7	93.0	-5.2
CCN(CC)S(=O)(=O)c1cccc(NC(=O)COC(=O)CNC(=O)c2cccc(F)c2)c1	/	/	/	/	99.0	/
COc1ccc(OC)c(S(=O)(=O)N2CCC(C(=O)NCc3ccc4c(c3)OCO4)CC2)c1	/	/	/	/	97.0	/
N/C(=N\OC(=O)CCC1CCCCC1)c1cccnc1	0.3	0.4	0.9	1.0	100.0	62.8*
O=C(NC1CCCCC1)c1ccc2[nH]c(=O)c(=O)[nH]c2c1	/	/	/	/	100.0	/
Fc1ccc(/C=C/c2nnc(-c3cccs3)o2)cc1	-0.3	0.7	0.8	-1.2	99.0	28.1
COc1cccc2cc(C(=O)Nc3cccc(C)n3)c(=O)oc12	/	0.5	1.1	/	83.0	53.7*
COc1cc(/C=N/N=C2/C(=O)Nc3ccccc32)cc(OC)c1O	0.2	0.8	0.7	2.9	96.0	20.4
COCCn1c(C)cc(C(=O)COC(=O)c2n[nH]c3ccccc23)c1C	0.9	0.1	0.8	5.5	96.0	93.5*
CCN(CC)C(=O)C1=C(C)N(Cc2ccc(F)cc2)C(=O)C(CC(=O)NC(c2ccccc2)c2ccccc2)C1 (centres undefined)	/	/	/	/	90.0	/
Cc1ccc(C)c(N2N=C(C(=O)NCCN3C(=O)S/C(=C\c4cccnc4)C3=O)CCC2=O)c1	/	/	/	/	101.0	/
CCC1Oc2ccc(C)cc2N(CC(=O)NCCN2CCOCC2)C1=O (centres undefined)	/	/	/	/	170.0	/
CCOC(=O)c1cc(=O)n2[nH]c(-c3ccc(C)cc3)cc2n1	0.3	0.8	0.9	0.8	98.0	22.0
CC(=O)Nc1cc(-c2ccc(CO)cc2)cn2c(-c3ccc(F)c(Cl)c3)cnc12	/	/	/	/	113.0	/
C[C@H](O)[C@@H]1C(=O)N2CCc3c([nH]c4ccccc34)[C@@H]2C[C@@H]1N(C)C(=O)Nc1cc(Cl)cc(Cl)c1	/	/	/	/	97.0	/
CCc1nc2ccc(C(=O)N3CCN(C(C)=O)CC3)cn2c1N(C=O)Cc1ccc(OC)cc1	/	/	/	/	97.0	/
O=c1cc(-c2ccccc2)[nH]c2ccccc12	0.0	1	0.9	1.7	104.0	4.3
